Data from ChEMBL document CHEMBL1681705, “Optimisation of ITK inhibitors through successive iterative design cycles” (Bioorg Med Chem Lett, 2011).

Legend:
[1] = tested on: Mus musculus; assay: Antiinflammatory activity in BALB/c mouse assessed as inhibition of monoclonal anti-CD3-induced IL-2 production at 10 mg/kg, po administered 1 hr before monoclonal anti-CD3 challenge measured after 2 hrs by ELISA relative to control; format: functional
Procedure, shortened: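 Female BALB/c mice (~20 g) dosed orally at 10 mg/kg, 1 h before iv anti-CD3 monoclonal antibody (clone 145-2C11, 10 µg/kg). Vehicle (saline) plus antibody group served as positive control. Plasma IL-2 determined from heart-puncture blood 2 h after stimulation, under anaesthesia. Inhibition expressed relative to vehicle; n = 8 mice/group.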

[2] = Solubility of the compound; format: physicochemical
[3] = target: Mitogen-activated protein kinase 10 (Homo sapiens) (UniProt P53779); assay: Inhibition of JNK3 at 1 uM
Chain of Mitogen-activated protein kinase 10 (Homo sapiens) (P53779 whole entry): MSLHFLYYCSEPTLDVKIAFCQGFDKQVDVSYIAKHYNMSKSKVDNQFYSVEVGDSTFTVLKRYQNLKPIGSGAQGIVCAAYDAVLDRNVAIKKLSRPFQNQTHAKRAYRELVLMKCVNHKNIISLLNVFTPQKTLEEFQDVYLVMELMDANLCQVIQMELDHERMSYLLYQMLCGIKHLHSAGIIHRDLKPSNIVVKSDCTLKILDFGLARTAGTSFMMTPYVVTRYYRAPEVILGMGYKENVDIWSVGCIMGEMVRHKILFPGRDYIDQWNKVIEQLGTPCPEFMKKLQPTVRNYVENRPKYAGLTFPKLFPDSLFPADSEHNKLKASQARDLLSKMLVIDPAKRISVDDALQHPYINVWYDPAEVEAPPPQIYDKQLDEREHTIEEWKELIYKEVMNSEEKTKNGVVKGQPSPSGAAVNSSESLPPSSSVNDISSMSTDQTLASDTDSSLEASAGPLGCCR
Procedure, shortened: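 Single-point profiling in a panel of 108 kinases. Each selected inhibitor was tested at two concentrations, 0.1 and 1.0 micromolar. Values are reported as inhibition at each concentration.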

[4] = target: T1, Serine/threonine-protein kinase STK11 (Homo sapiens) (UniProt Q15831); assay: Inhibition of LKB1 at 0.1 uM; values are per cent of control
T1 sequence (whole entry): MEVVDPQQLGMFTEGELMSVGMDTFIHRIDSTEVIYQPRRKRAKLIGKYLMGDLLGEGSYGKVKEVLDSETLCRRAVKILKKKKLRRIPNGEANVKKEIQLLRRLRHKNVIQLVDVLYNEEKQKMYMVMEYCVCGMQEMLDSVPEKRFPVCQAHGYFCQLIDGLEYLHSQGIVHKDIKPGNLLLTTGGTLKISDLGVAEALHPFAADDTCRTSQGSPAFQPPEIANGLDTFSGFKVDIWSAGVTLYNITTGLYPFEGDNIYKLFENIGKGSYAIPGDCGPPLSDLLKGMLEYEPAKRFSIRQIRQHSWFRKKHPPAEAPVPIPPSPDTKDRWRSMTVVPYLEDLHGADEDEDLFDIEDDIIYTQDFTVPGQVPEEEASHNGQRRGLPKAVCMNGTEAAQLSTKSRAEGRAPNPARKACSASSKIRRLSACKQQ

[5] = target: Serine/threonine-protein kinase pim-2 (Homo sapiens) (UniProt Q9P1W9); assay: Inhibition of Pim-2 at 0.1 uM; values are per cent of control
Chain of Serine/threonine-protein kinase pim-2 (Homo sapiens) (Q9P1W9 whole entry, looked up): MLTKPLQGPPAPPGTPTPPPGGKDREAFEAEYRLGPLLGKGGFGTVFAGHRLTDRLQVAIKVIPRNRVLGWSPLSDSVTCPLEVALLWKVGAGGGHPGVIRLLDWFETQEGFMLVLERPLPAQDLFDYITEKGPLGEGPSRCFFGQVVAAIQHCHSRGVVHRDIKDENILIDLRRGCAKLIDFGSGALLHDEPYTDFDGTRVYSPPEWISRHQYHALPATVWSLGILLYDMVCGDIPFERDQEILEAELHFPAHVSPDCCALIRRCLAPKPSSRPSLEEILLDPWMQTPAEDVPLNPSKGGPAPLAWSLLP

[6] = tested on: Mus musculus; assay: Antiinflammatory activity in iv dosed BALB/c mouse assessed as inhibition of monoclonal anti-CD3-induced IL-2 production administered 10 min before monoclonal anti-CD3 challenge measured after 2 hrs by ELISA
[7] = tested on: Mus musculus; assay: Antiinflammatory activity in BALB/c mouse assessed as inhibition of monoclonal anti-CD3-induced IL-2 production at 10 mg/kg, iv administered 10 min before monoclonal anti-CD3 challenge measured after 2 hrs by ELISA; settings: BLD = below limit of detection
[8] = Inhibition of ROCK1 at 1 uM
[9] = target: Serine/threonine-protein kinase PAK 2 (Homo sapiens) (UniProt Q13177); assay: Inhibition of PAK2 at 0.1 uM; values are per cent of control
Chain of Serine/threonine-protein kinase PAK 2 (Homo sapiens) (Q13177 whole entry): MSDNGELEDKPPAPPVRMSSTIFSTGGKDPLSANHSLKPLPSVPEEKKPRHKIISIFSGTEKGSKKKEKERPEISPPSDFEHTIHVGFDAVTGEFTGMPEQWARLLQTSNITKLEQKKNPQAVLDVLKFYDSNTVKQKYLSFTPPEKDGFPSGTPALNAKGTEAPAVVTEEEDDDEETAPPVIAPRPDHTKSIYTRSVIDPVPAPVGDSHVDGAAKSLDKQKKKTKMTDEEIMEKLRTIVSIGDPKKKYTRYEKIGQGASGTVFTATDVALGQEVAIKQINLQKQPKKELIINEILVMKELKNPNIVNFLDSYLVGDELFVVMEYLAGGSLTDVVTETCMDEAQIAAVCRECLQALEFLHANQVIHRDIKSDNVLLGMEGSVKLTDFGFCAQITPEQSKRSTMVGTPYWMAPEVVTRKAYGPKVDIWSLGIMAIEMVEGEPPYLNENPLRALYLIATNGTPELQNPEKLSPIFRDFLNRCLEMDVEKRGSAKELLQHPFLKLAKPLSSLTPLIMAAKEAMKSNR

[10] = target: T2, Ephrin type-B receptor 3 (Homo sapiens) (UniProt P54753); assay: Inhibition of EphB3 at 0.1 uM; values are per cent of control
T2 sequence (whole entry): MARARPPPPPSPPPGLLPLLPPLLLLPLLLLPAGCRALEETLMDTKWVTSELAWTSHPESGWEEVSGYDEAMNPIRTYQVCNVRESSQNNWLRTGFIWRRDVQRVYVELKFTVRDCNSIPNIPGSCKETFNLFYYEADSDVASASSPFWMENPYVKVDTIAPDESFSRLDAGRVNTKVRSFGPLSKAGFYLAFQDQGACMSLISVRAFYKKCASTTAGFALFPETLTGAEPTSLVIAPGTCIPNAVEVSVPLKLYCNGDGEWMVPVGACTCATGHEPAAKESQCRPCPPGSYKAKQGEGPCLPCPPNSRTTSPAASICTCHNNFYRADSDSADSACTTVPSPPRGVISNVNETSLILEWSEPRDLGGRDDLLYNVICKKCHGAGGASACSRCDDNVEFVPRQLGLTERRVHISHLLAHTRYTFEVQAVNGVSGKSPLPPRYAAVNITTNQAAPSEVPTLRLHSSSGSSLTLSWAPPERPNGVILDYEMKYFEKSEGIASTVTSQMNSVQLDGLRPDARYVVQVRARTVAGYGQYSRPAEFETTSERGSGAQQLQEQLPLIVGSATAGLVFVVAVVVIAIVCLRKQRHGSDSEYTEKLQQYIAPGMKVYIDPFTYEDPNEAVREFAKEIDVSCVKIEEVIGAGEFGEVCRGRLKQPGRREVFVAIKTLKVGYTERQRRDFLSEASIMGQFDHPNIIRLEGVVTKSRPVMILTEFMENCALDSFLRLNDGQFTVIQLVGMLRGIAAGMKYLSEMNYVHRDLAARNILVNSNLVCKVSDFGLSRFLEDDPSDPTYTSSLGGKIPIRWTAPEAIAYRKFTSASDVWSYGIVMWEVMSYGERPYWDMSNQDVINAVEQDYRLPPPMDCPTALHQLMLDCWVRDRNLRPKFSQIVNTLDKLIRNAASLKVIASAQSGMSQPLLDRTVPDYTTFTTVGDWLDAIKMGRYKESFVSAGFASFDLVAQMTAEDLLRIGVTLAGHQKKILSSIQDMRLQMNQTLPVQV

solubility [2] | inhibition [3] | residual activity [4] | residual activity [5] | inhibition [8] | residual activity [9] | residual activity [10] | SMILES | inhibition in vivo at 10 mg/kg [1] | ED50 [6] | inhibition [6] | inhibition [7]
soluble | 36% | 104% | 99% | – | – | – | Cc1ccc2cc(-c3n[nH]c4ccc(NC5CCNC5)cc34)[nH]c2c1 (centres undefined) | > 80% | 2.1 mg/kg | Dose-dependent effect | BLD
– | 91% | 97% | 98% | 45% | 93% | 127% | Cc1ccc2cc(-c3n[nH]c4ccc(NC5CCN(Cc6ccccc6)CC5)cc34)[nH]c2c1 | – | – | – | –
